Assays:
[1] = folding enthalpy; higher = less favourable; fluorescence melt of hairpins on a sequencing array, two-state fit; conditions: sodium 0.088 M
Outline: (§1)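 On a sequenced MiSeq flow cell, library hairpins with annealed Cy3 and quencher oligos were imaged for Cy3 fluorescence in 2.5 °C steps up to 60 °C, in 50 mM Na-HEPES pH 8.0, 25 mM NaCl. Normalisation used pre-quench Cy3 and control constructs. Bootstrapped two-state fits gave melting temperature and folding enthalpy, combined by inverse variance across four replicates and with fitted temperatures raised by 9.35 °C to match UV melts.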

[2] = melting temperature; fluorescence melt of hairpins on a sequencing array, two-state fit, raised by 9.35 °C to match UV melts; conditions: sodium 0.088 M
Outline: as §1

Sequence | folding enthalpy [1] [kcal/mol] | Tm [2] [°C]
GCGAGTGGAAACACTTGC ((.((((....)))).)) | -39.2 | 53.6
GCCTAGGGAAACCTAAGC ((.((((....)))).)) | -14.7 | 31.6
GGACACGAAAGTGATCC ((((((....))).))) | -21.7 | 48.5
GACGGGCGAAAGCCTGTC (((.(((....))).))) | -26.2 | 67.3
GGTTATGCGAAAGCAACC (((..(((....)))))) | -15.1 | 38.3
GCGTCGGGAAACTGGCGC (((.(.(....).).))) | -37.1 | 53.2
GAGTTGCCGAAAGGCCTC (((..(((....)))))) | -9.97 | 34.9
GGTCAGGAAACTGACC ((((((....)))))) | -44.5 | 59.9
GGTTTCTCGAAAGAGACC (((..(((....)))))) | -18.8 | 32.6
GGCTTAGCGAAAGCTGCC (((..(((....)))))) | -23 | 52.5
GCAATTGGAAACAGTTGC ((((.((....)).)))) | -33.3 | 47
GATGATGAAAATCATC ((((((....)))))) | -29 | 51.2
GCGGCGCGAAAGCTCAGC ((.(.((....)).).)) | -19.2 | 56.7
GATCTCTTGGAGATC ((((((...)))))) | -37.8 | 54.4
GTACAGCGAAAGCTCTAC (((.(((....))).))) | -17.3 | 29.5
GCAGAAACGAAAGTTTGC (((..(((....)))))) | -20.3 | 35.7
GAAAAGCGAAAGCTATTC (((.(((....))).))) | -19.5 | 36.4
GCTCTGCGAAAGCATTGC ((..(((....)))..)) | -14.2 | 40.5
GCCGAAACGAAAGTTGGC (((..(((....)))))) | -22.3 | 48
GAAGCCGAAAGGCTTTTC ((((((....)))..))) | -12 | 54.7
GATCCCACTGGGATC ((((((...)))))) | -34.8 | 60.9
GGGGTCGAAAGACTCCCC ((((((....)))..))) | -22.2 | 54.3
GCAGGGTCGAAAGACTGC (((..(((....)))))) | -23.4 | 45.8
GCATACGAAAGTACTTGC ((((((....)))..))) | -11.7 | 30.8

Sequence | folding enthalpy [1] [kcal/mol] | Tm [2] [°C]
GTCCGGCGAAAGCCTGAC (((.(((....))).))) | -20.9 | 51.8
GATCTGTGTGCAGATC ((((((....)))))) | -46.9 | 56.4
GTACTTCGAAAGAATAC (((.(((....)))))) | -7.86 | 25.9
GTCGAAGGAAACTTCGAC (((((((....))))))) | -48.6 | 62.2
GAACCGGGAAACCAGTTC ((((.((....)).)))) | -26.2 | 36.5
CGCGTCGGAAACGAGCG (((.(((....)))))) | -31.7 | 54.9
GATCAACCAATTGATC ((((((....)))))) | -32.7 | 39
GTTGTCGGAAACGACAAC (((((((....))))))) | -34.6 | 67
GCACCAGGAAACCGGTAC (.(((.(....).))).) | -8.98 | 22.2
GATCCCACCTGGGATC ((((((....)))))) | -35.6 | 60.1
GCGTAGCAACGC ((((....)))) | -9.68 | 61.4
GAGGGTGGAAACACCCCC (.(((((....))))).) | -10.7 | 44.8
GGATGAGGAAACTTGTCC (((..((....))..))) | -24.4 | 31.1
GGTAACGAAAGTTTACC ((((((....))).))) | -22.4 | 43.3
GATCTAGGAATAGATC ((((((....)))))) | -29.3 | 42.9
GTGAATCGAAAGATCAC (((.(((....)))))) | -26.3 | 45.3
GAGCGCGAAAGCGTTCTC ((((((....)))..))) | -18.1 | 66.8
GCCCACGAAAGTGATGGC ((((((....)))..))) | -29.4 | 50.6
GATCAACGAATTGATC ((((((....)))))) | -25.8 | 38.5
GATCCCAGTAGGGATC ((((((....)))))) | -35 | 66
GTCAACGAAAGTTAAGAC ((((((....)))..))) | -19.2 | 31.3
GTGGCCGGAAACGGTCGC (.(.(((....))).).) | -39.5 | 53.4
GGGACCGGAAACGGTTCC ((.((((....)))).)) | -42.5 | 62.6
GATCTGGATCAGATC ((((((...)))))) | -29.6 | 47.9

Sequence | folding enthalpy [1] [kcal/mol] | Tm [2] [°C]
GAACACCGAAAGGTTTTC (((.(((....))).))) | -25.1 | 38
GGTCGCGAAAGCGGGACC ((((((....)))..))) | -18.9 | 52.1
GGTGACGAAAGTCAAACC ((((((....)))..))) | -17.4 | 46.3
GGACCTCGAAAGAGCTCC (((.(((....))).))) | -25.5 | 37
GATGGCGAAAGCCACATC ((((((....)))..))) | -7.73 | 28.8
GATCCGGCGACGGATC ((((((....)))))) | -33.4 | 67.4
GCGGAGGGAAACCCCCAC (.((.((....)).)).) | -7.96 | 22.4
GCACTTCGAAAGAATTGC (((.(((....))).))) | -31.6 | 42.6
GATCCGCTATCGGATC ((((((....)))))) | -40.2 | 57.2
GTTCGGGAAACCGAAC ((((((....)))))) | -38.1 | 61.1
GAGGCCGGAAACGGCTTC ((.((((....)))).)) | -16.9 | 55.9
GCGACGCTCGC ((((...)))) | -15.3 | 50
GATCCCGTGTGGGATC ((((((....)))))) | -33.9 | 63.9
GGAACAGGAAACCGTTCC (((((.(....).))))) | -31.7 | 45.5
GACCCAGGAAACTGAGTC (((.(((....))).))) | -30 | 37.9
GCGTGTACACGC ((((....)))) | -28.5 | 67.6
GCTAAGCGAAAGCTACGC ((..(((....)))..)) | -13.2 | 39.2
GGGGTCGAAAGACACCCC ((((((....)))..))) | -12.6 | 61.8
GCGCAAGGAAACTTGCAC (.(((((....))))).) | -13.4 | 46.3
GCGACATCTCGC ((((....)))) | -24.2 | 46.5
GATAGAGCGAAAGCTATC (((..(((....)))))) | -13 | 32.3
GACCGCCCGAAAGGGGTC (((..(((....)))))) | -15.4 | 42.3
CGTTCGGAAACGATAACG ((((((....)))..))) | -30.6 | 36.1
GTATACGGAAACGTACAC ((.((((....)))).)) | -18.6 | 32.4

Sequence | folding enthalpy [1] [kcal/mol] | Tm [2] [°C]
GAAGACGAAAGTCTGTTC ((((((....)))..))) | -13.7 | 40
GATCTACCACTAGATC ((((((....)))))) | -30.6 | 39.7
GTGTGGCGAAAGCCCCAC (((.(((....))).))) | -23.5 | 51.3
GCTCGCCGAAAGGCCAGC (((.(((....))).))) | -18.1 | 50.5
GCGTACCGAAAGGTCCGC (((.(((....))).))) | -49.9 | 58.2
GATCTCAAGCGAGATC ((((((....)))))) | -37.6 | 50.4
GGGTGGCGAAAGCCCCCC (((.(((....))).))) | -17.4 | 65
GCGTGGCGAAAGCCCAGC ((..(((....)))..)) | -18.3 | 56.2
GCGGAGGCCCGC ((((....)))) | -17.4 | 53.8
GTACCCGAAAGGGTCTAC ((((((....)))..))) | -10.7 | 42.2
GATCGCTTGCGCGATC ((((((....)))))) | -30.3 | 67.1
GCGAATAATCGC ((((....)))) | -14 | 46.2
GATCTTTAGGAAGATC ((((((....)))))) | -28.5 | 42.6
GAGGTCCCGAAAGGGCTC (((..(((....)))))) | -13.7 | 37.6
GACGGGGGAAACCCCACC (..((((....))))..) | -7.44 | 30.3
GCTGTGGGAAACCACAAC (.(((((....))))).) | -15.8 | 39.2
GACGGAGGAAACTCCACC (..((((....))))..) | -10.4 | 26.4
GATCTTTAGCAAGATC ((((((....)))))) | -28.2 | 37.1
GATCCCTTTTGGGATC ((((((....)))))) | -38.3 | 60.1
GATCCCGATGGGATC ((((((...)))))) | -36.5 | 61.3
GCACTGCGAAAGCACGGC ((..(((....)))..)) | -17.6 | 38.4
